Activity calls are given as the source filed them. No cut-off for these calls is given here. Where a SMILES comes first, the peptide text is derived from it.
What was measured:
[1] = molecular target: T1, Mas-related G-protein coupled receptor member X2 (Homo sapiens) (UniProt Q96LB1); test: Agonist activity at N-terminal Flag-tagged human MRGPRX2 receptor expressed in FLP-IN/T-REX 293 cells assessed as increase in intracellular calcium release by FLIPR assay; assay type: functional, cell-based; conditions: filed as agonist
T1 sequence (whole entry): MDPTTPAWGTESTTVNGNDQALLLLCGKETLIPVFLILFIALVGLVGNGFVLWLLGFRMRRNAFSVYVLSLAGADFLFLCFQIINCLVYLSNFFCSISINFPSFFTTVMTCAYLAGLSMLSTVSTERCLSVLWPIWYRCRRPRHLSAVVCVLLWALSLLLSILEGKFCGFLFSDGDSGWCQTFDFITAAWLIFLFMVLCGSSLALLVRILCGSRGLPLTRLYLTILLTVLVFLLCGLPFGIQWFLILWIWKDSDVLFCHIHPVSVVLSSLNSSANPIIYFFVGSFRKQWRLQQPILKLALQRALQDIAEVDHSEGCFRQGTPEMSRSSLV
How it was run: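 FLIPR calcium: FLP-IN/T-REX HEK-293-T stable line with N-terminal FLAG codon-optimized receptor, induced 24 h with 1 μg/mL tetracycline in 1% dialyzed FBS (uninduced cells as control); FLIPR calcium dye plus 2.5 mM probenecid 1 h 37°C; 10 s baseline, then drug in HBSS/20 mM HEPES/probenecid pH 7.4, 16-point curve 10 μM to 0.003 nM; fluorescence 120 s; fold over basal, n=3 triplicate.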

[2] = molecular target: T2, Mas-related G-protein coupled receptor member X2 (Homo sapiens, UniProt Q96LB1); test: Agonist activity at N-terminal Flag-tagged human MRGPRX2 receptor expressed in tetracycline-induced FLP-IN/T-REX 293 cells assessed as increase in intracellular calcium release by FLIPR assay; assay type: functional, cell-based; conditions: read-out: pEC50 (converted)
T2 sequence (Q96LB1 whole entry): T1 sequence (whole entry)

[3] = molecular target: T2, Mas-related G-protein coupled receptor member X2; test: Agonist activity at MRGPRX2 (unknown origin) expressed in HTLA cells assessed as induction of beta-arrestin 2 recruitment incubated for 18 to 24 hrs by PRESTO-Tango assay; assay type: functional, cell-based; conditions: read-out: pEC50 (converted)
[4] = test system: HTLA; test: Agonist activity at […] expressed in HTLA cells assessed as induction of beta-arrestin 2 recruitment incubated for 18 to 24 hrs by PRESTO-Tango assay; assay type: cell-based; conditions: Rodentia, filed as agonist, time 18-24 hrs
How it was run: (§1)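 β-arrestin2 recruitment by PRESTO-Tango: HTLA cells transiently transfected (calcium phosphate) with codon-optimized MRGPRX2-Tango (WT or point mutant) or MRGPRB2-Tango, plated next day 20,000 cells/well on poly-L-lysine; drug in HBSS/20 mM HEPES/0.3% BSA pH 7.4 for 18–24 h; Bright-Glo luminescence (RLU); curves n=3 in triplicate, mutants n=4 in triplicate.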

[5] = test system: Flp-In-T-REx-293; test: Agonist activity at rodent MRGPRB2 receptor expressed in tetracycline-induced FLP-IN/T-REX 293 cells assessed as increase in intracellular calcium release at 0.003 to 100000 nM by FLIPR assay; assay type: cell-based; conditions: Rodentia, filed as agonist, dose 0.003-100000 nM
[6] = molecular target: T1, Mas-related G-protein coupled receptor member X2 (Homo sapiens); test: Agonist activity at MRGPRX2 receptor in human LAD2 cells transfected with MRGPRX2 siRNA assessed as increase in degranulation incubated for 30 mins by beta-hexosaminidase assay; assay type: functional, cell-based
How it was run: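 LAD2 cells (1.2 million/well) transfected with 25 nM MRGPRX2 siRNA pool or non-targeting pool, 72 h; 200,000 cells taken for β-hexosaminidase assay with EC80 concentration of agonist, 30 min 37°C; knockdown checked by qRT-PCR on 1 million cells; fold change % degranulation versus DMSO; two-way ANOVA with Sidak test.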

[7] = molecular target: T1, Mas-related G-protein coupled receptor member X2 (Homo sapiens); test: Agonist activity at MRGPRX2 (unknown origin) expressed in HTLA cells assessed as induction of beta-arrestin 2 recruitment at 10 uM incubated for 18 to 24 hrs by PRESTO-Tango assay; assay type: functional, cell-based; conditions: filed as agonist, time 18-24 hrs; how it was run: as §1
[8] = molecular target: T1, Mas-related G-protein coupled receptor member X2 (Homo sapiens); test: Agonist activity at MRGPRX2 receptor in human LAD2 cells assessed as increase in intracellular calcium release by FLIPR assay; assay type: functional, cell-based; conditions: filed as agonist
How it was run: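 LAD2 human mast cells seeded 50,000/well in Tyrode's buffer with calcium dye, 1 h before drug; 10 s baseline, drug added, fluorescence followed 120 s; expressed as fold calcium release over baseline; n=3 in triplicate.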

With `CC[C@H](C)[C@H](N)C(=O)N[C@@H](CC(N)=O)C(=O)N[C@@H](CC(C)C)C(=O)N[C@@H](CCCCN)C(=O)N[C@@H](C)C(=O)N[C@@H](CC(C)C)C(=O)N[C@@H](C)C(=O)N[C@@H](C)C(=O)N[C@@H](CC(C)C)C(=O)N[C@@H](C)C(=O)N[C@@H](CCCCN)C(=O)N[C@@H](CCCCN)C(=O)N[C@H](C(=O)N[C@@H](CC(C)C)C(N)=O)[C@@H](C)CC` the Activity [1] was “Active”, the EC50 [2] was 11.7 µM and the EC50 [3] was > 31.6 µM.

Work on `COC1=CC2CN(C)CCC2C=C1` (stereo unspecified) yielded an EC50 [2] of 1.62 µM.

With `C[C@@H](O)[C@@H]1NC(=O)[C@H](CCCCN)NC(=O)[C@H](Cc2c[nH]c3ccccc23)NC(=O)[C@H](Cc2ccccc2)NC(=O)[C@H](Cc2ccccc2)NC(=O)[C@H](CC(N)=O)NC(=O)[C@H](CCCCN)NC(=O)[C@@H](NC(=O)[C@@H]2CCCN2)CSSC[C@@H](C(=O)N[C@@H](CCCCN)C(=O)O)NC(=O)[C@H](CO)NC(=O)[C@H](CO)NC(=O)[C@H](Cc2ccccc2)NC1=O` (HELM PEPTIDE1{P.C.K.N.F.F.W.K.T.F.S.S.C.K}$PEPTIDE1,PEPTIDE1,2:R3-13:R3$$$V2.0) the EC50 [2] was 0.417 µM, the EC50 [3] was 0.145 µM and the Activity [4] was “Active”. The Activity [5] was “Active”.

`CN(C)C1CCN(c2cc(-c3ccccc3)nc3ccnn23)C1` (racemic) was tested, and the Activity [6] was “inactive”, the Activity [7] was “Active” and the Activity [8] was “Active”.

From ChEMBL document CHEMBL5661985, “In silico design of novel probes for the atypical opioid receptor MRGPRX2” (Nat Chem Biol, 2017)
